In PMC8742637 (Clinical and Translational Science, 2021):
Read-outs that look alike come from different tables or passages of the source.

What was measured:
[1] = type: in vivo; conditions: human, plasma, po, 10 mg
Procedure, shortened: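 Single-center, randomized, open-label, three-period, six-sequence crossover in healthy volunteers. Each drug was given alone and with the other as a single oral dose after a 10-h fast. Blood was sampled to 72 h, and washout was at least 21 days. Plasma was analysed by LC-MS with stable isotope-labeled internal standards. Noncompartmental parameters: AUC0-T by linear trapezoidal rule, AUC∞ = AUC0-T + Clast/λz.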

[2] = Study 3: safety, treatment-emergent adverse events; type: in vivo, human; conditions: BISO 10 mg, RAMI 10 mg alone or together, % of subjects in the Safety population in each treatment group
[3] = Bioequivalence studies 1 and 2: PK summary across both treatments and studies; type: in vivo, human
Procedure, shortened: (§1)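 Single-center, randomized, open-label, laboratory-blinded, two-period, two-sequence crossover in healthy volunteers. Each subject got one oral dose of the fixed-dose combination or the co-administered reference tablets with ~240 ml water after a 10-h fast. Washout was at least 21 days. Parent drugs were measured in plasma by LC-MS after protein precipitation. Noncompartmental analysis used actual times, with t½ = ln(2)/λz.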

[4] = type: in vivo, human
Procedure, shortened: as §1

[5] = type: in vivo; conditions: human, plasma, oral, 5 mg
Procedure, shortened: as §1

Row | AUC(0-inf) [1] | AUC(0-t) [1] | Cmax [1] | Tmax [1] | half-life [1] | time after dosing at which BISO peak concentrations were achieved ([3]; across both treatments, studies 1 and 2, BISO 10 mg single oral dose, fasting) | half-life ([3]; human, plasma, oral) | observed ISCV (intrasubject coefficient of variation) for Cmax ([4]; Study 1, expected 32%) | half-life ([4]; human, plasma, oral, 10 mg) | half-life [5] | median time to ramipril peak concentration ([3]; across both treatments and studies 1 and 2) | Compound | Subjects with at least one drug‐related TEAE [2]
1 | 777 ng·h/mL | 732 ng·h/mL | 42.6 ng/mL | 2.33 h | 11.2 h | 2.33 h | 10.7 to 10.9 h | – | – | – | – | CC(C)NCC(O)COc1ccc(COCCOC(C)C)cc1 (stereo not drawn) [BISO, bisoprolol] | 4 (13.8) n (%)
2 | 18.1 ng·h/mL | 17.1 ng·h/mL | 24.1 ng/mL | 0.5 h | 2.03 h | – | – | 36% | 2.17 to 2.32 h | 1.39 to 1.68 h | 0.50 h | CCOC(=O)[C@H](CCc1ccccc1)N[C@@H](C)C(=O)N1[C@H](C(=O)O)C[C@@H]2CCC[C@@H]21 [RAMI, ramipril] | 3 (10.7) n (%)
